# Source: PubChem BioAssay
# Fibroblast inh: antiproliferative effect on LL 47 fibroblasts – human, LL 47 cells, CellTiter-Glo luminescence, primary screen; LL 47 human lung fibroblast viability, ATP luminescence; stronger effect = lower value; viability, % at 10 µM; 1.1% of 85,000 active; AID 719, 2007;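 active means viability at or below 50% in the single dose screen; inactive means viability above 50%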;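 further: compound exposure lasted 72 h before the ATP readout; 100% = median luminescence of untreated cell-only wells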
#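 Material: human lung fibroblast line LL 47, low passage; Evaluation: viability percentage against median untreated-cell control; Buffer or medium: 15% FBS in IMEM; Incubation: 72 h compound exposure at 37 °C after overnight plating; Dosing: 0.1% DMSO in all compound wells; Measured by: CellTiter-Glo luminescence.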
# HUVEC prolif 384: inhibitors of HUVEC proliferation, primary screen, cell-based, 384-well; CellTiter-Glo luminescence, 72 h; stronger effect = lower value; viability, % at 10 µM (by protocol); 1.1% of 86,000 active; AID 648, 2007;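 active means viability at or below 30%; inactive means viability above 30%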;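 further: 100% = median luminescence of DMSO-only cell control wells on each plate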
# H69AR growth 86K: proliferation blockers of H69AR lung cancer cells, primary screen, cell-based, human, 86K library. H69AR lung tumor viability, ATP luminescence, 72 h; stronger effect = lower value. viability, % at 10 µM. 6% of 85,000 active. AID 598, 2007;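 active means viability at or below 40%; inactive means viability above 40%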;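 further: multidrug resistant small cell line overexpressing MRP-1 efflux transporter; 100% = mean luminescence of untreated control wells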
# HCT116 PTEN-null: growth suppression of PTEN-null HCT116, primary screen, cell-based, CellTiter-Glo; viability, % at 10 µM; HCT116 PTEN-null viability, 60 h; stronger effect = lower value; 1.2% of 140,000 active; AID 827, 2007;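 active means viability at or below a set limit, 4 SD under the median of all tested compounds, cut at about 3.7% in these data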;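 further: PTEN knockout HCT116 line with beta catenin targeted HCT116 as companion control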
# Cav3 T inh: Cav3.2 calcium influx blockers – cell-based, Fluo-4 calcium fluorescence, FDSS, MLSMR library, primary screen; Cav3.2-expressing cells; stronger effect = lower value; B-score at 10 µM; 4% of 100,000 active;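 active means single-dose well whose peak fluorescence ratio is a statistical outlier from its plate by either plate-standardised score or position-corrected B-score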
# Target sequence (O95180 whole entry, looked up): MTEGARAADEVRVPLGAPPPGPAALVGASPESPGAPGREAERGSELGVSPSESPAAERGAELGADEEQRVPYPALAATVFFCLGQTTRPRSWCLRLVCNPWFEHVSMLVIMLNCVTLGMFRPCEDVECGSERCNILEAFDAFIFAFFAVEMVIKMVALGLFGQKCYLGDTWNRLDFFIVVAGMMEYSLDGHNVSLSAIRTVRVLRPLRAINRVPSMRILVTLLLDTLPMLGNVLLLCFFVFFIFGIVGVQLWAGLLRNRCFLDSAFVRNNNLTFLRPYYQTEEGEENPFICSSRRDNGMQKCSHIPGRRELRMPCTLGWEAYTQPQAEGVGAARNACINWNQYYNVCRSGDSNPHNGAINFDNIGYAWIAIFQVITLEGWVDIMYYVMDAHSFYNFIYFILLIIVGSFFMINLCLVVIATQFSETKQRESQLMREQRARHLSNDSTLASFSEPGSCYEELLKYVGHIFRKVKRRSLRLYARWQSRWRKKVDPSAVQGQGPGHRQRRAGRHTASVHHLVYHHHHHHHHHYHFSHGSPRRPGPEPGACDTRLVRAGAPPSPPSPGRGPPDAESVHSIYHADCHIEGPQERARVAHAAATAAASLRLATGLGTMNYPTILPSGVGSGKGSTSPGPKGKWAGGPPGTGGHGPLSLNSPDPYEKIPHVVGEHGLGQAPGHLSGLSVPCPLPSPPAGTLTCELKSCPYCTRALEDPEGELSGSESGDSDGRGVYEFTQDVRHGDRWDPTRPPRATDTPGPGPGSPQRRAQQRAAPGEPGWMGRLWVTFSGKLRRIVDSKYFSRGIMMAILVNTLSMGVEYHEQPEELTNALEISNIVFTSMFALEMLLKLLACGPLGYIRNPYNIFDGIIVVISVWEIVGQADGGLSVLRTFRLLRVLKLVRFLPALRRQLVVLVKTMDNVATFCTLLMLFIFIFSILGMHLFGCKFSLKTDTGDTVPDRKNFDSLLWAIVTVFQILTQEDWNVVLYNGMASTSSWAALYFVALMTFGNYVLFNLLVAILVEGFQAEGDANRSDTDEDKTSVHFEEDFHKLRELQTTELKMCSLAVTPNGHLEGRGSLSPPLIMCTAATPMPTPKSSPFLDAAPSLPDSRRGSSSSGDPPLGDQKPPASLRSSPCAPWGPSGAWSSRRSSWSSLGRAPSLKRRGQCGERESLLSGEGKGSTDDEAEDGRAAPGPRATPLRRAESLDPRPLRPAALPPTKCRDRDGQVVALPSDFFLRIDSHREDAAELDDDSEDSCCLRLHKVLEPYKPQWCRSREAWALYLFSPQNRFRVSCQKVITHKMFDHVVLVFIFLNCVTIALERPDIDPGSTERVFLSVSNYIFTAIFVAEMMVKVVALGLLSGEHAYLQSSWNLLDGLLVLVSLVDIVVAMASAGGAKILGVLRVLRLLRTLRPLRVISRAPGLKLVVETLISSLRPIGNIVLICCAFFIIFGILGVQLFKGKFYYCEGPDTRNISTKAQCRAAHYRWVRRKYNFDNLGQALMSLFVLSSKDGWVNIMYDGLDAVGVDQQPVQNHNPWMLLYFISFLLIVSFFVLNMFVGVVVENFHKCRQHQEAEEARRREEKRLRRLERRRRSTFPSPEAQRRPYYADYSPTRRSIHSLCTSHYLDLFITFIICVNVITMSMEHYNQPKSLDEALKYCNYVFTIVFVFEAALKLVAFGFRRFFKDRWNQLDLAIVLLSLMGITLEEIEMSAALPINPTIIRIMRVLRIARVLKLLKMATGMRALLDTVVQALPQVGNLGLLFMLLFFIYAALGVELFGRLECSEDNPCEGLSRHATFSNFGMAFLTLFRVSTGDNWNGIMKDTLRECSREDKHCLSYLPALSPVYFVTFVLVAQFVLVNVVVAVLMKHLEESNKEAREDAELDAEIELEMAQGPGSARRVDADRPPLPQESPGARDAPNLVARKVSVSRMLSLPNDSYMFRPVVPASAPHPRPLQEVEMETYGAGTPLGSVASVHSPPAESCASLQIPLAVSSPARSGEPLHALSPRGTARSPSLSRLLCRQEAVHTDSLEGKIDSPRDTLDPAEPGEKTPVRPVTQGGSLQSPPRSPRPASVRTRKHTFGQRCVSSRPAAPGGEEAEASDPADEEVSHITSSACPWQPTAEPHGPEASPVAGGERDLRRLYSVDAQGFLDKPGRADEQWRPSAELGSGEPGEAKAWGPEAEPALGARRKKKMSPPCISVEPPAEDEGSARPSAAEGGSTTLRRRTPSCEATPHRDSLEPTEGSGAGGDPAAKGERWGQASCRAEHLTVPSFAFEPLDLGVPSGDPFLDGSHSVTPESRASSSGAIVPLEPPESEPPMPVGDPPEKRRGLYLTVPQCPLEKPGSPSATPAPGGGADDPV
# bCat KO growth: primary screen for growth suppressors in beta-catenin knockout HCT116 cells (colon tumor, human) | HCT116 beta-catenin knockout viability, CellTiter-Glo, 60 h; stronger effect = lower value | viability, % at 10 µM | 1.5% of 140,000 active | AID 818, 2007;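 active means viability at or under a set limit, the compound median less 4 SD, cut at about 6% in these data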;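 further: 0% = Hyamine 1622 control at 20 µM and 100% = untreated cell control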
# Starred values were filed as active, the others as inactive; nt = no result given. Hits are enriched below; roughly 7.1% of the tested compounds scored in any of these assays.
SMILES,Fibroblast inh,HUVEC prolif 384,H69AR growth 86K,HCT116 PTEN-null,Cav3 T inh,bCat KO growth
CCO[C@@H]1OC(C(=O)NCc2ccccc2)=C[C@H](c2cn(C(C)=O)c3ccccc23)[C@H]1CCCO,nt,nt,nt,nt,-0.611,nt
CC(=O)c1cccc(NC(=O)c2ccc3c(Cl)c4c(nc3c2)CCCC4)c1,nt,nt,nt,91.6,nt,87.3
CCOc1cccc(-c2csc(C3COc4ccccc4O3)n2)c1 (centres undefined),nt,nt,nt,96.9,nt,95.5
O=C(CSc1nc(-c2ccco2)cc(C(F)(F)F)n1)Nc1ccc2c(c1)OCO2,90.0,67.9,23.8*,64.2,-2.21,67.6
Cc1cc(NC(=O)C(C)Oc2ccc(Cl)cc2Cl)n(-c2ccccc2)n1 (centres undefined),100.4,105.6,81.6,75.5,-3.51*,91.3
Cc1cc(C)n(-c2nnc(NC34CC5CC(CC(C5)C3)C4)nn2)n1,nt,nt,nt,61.6,nt,54.4
CC(=O)c1ccn(S(=O)(=O)c2ccccc2)c1,nt,nt,nt,84.3,nt,91.1
O=C1c2cccc3c([N+](=O)[O-])ccc(c23)C(=O)N1c1nccs1,23.4*,2.0*,0.8*,1.5*,1.27,1.5*
Cc1nc(Cl)sc1C(=O)Nc1cccc2ccccc12,nt,nt,nt,45.8,nt,36.0
CCOC(=O)/C(C#N)=C\C1=C(N2CCCC2)CC(C)(CC)OC1 (centres undefined),112.8,88.4,36.2*,97.1,2.25,92.9
CCOC(=O)C1=C(CSc2nc(-c3ccncc3)ccc2C#N)OC(N)=C(C#N)C1c1ccc(OC)cc1 (centres undefined),102.5,92.6,96.2,104.7,-4.3,118.6
CC(C)(C)NC(=O)[C@@H]1C[C@@H]2CCCC[C@@H]2CN1C[C@@H](O)[C@H](Cc1ccccc1)NC(=O)[C@H](CC(N)=O)NC(=O)c1ccc2ccccc2n1,nt,nt,nt,nt,-5.59*,nt
Cc1cc(C)nc(Nc2n[nH]c(COc3cccc4ccccc34)n2)n1,52.5,74.1,38.2*,69.6,nt,79.9
O=C(Cn1nnc(-c2ccc(Cl)cc2)n1)NC1CC2CCC1C2 (centres undefined),88.8,81.6,82.9,87.8,-4.59*,104.8
Cc1cc(C)c2oc(-c3ccc(C)c(NC(=S)NC(=O)c4cccs4)c3)nc2c1,nt,nt,nt,2.7*,0.0351,3.8*
CCCc1cc(-c2ccc(O)c(OCC)c2)c(C#N)c(N)n1,91.5,87.1,48.2,81.6,-0.183,86.0
CCC(C(=O)N1CCN(c2cccc(Cl)c2)CC1)c1ccccc1 (centres undefined),90.6,97.9,100.2,56.0,-5.35*,65.0
O=C(CSc1nnnn1-c1ccccc1)CC(=O)Nc1ccc(Cl)cc1,83.3,63.7,17.3*,82.3,nt,83.6
O=C(Nc1nnc(COc2ccccc2)s1)C1CCN(S(=O)(=O)c2ccc(Cl)cc2)CC1,80.5,77.1,33.0*,86.6,0.0291,88.9
CN(C)c1ccc2c(O)cc(=O)n(C)c2c1,102.2,95.4,21.5*,76.2,0.873,73.3
OCCCCNCc1ccc(OCc2ccccc2Cl)cc1,nt,nt,nt,69.8,nt,70.7
CC(OC(=O)c1ccc(NS(=O)(=O)c2cccs2)cc1)C(=O)N(C)C1CCCCC1 (centres undefined),nt,nt,nt,91.8,nt,92.3
C=CCn1c(SCC(=O)Nc2nc(C)cs2)nnc1C(NC(=O)c1ccccc1)C(C)C (centres undefined),100.0,93.5,13.9*,96.1,-0.0208,94.3
CCOC(=O)Cc1csc(SCC(=O)Nc2cc(Cl)ccc2Oc2ccccc2)n1,97.4,102.5,59.4,55.1,-5.64*,44.8
Cc1ccc(SCCNC(=O)c2ccc(C)c(S(=O)(=O)Nc3cccc(C)c3)c2)cc1,nt,nt,nt,29.7,-4.56*,39.8
SMILES,Fibroblast inh,HUVEC prolif 384,H69AR growth 86K,HCT116 PTEN-null,Cav3 T inh,bCat KO growth
Cc1ccc(NC(=S)NNC(=O)c2nnn(-c3ccccc3)c2C)cc1,nt,nt,nt,95.9,nt,97.8
CCOC(=O)c1nnn(-c2nonc2N)c1CN(CC)CC,113.1,105.8,99.8,100.1,0.00702,97.6
Cc1ccsc1/C=N/NC(=O)Cn1cnc2ccccc21,nt,nt,nt,98.1,nt,93.0
N#Cc1c(SCc2ccccc2)nc(N2CCOCC2)c2c1CCCC2,86.3,113.1,77.6,74.5,-5.4*,94.1
O=C(COC(=O)c1ccc2[nH]c3c(c2c1)CCCC3)Nc1ccccc1,nt,nt,nt,82.1,nt,79.2
COC(=O)c1cc(OC)c(OC)cc1NC(=O)c1c(-c2ccccc2Cl)noc1C,nt,89.0,34.7*,57.6,-2.86,79.2
COc1ccc(C(=O)CSc2nnc(CN3CCCC3)n2-c2ccc(F)cc2)c(OC)c1,nt,nt,nt,87.2,nt,85.5
Cc1cccc(OCCCSc2nc3ccc(C)cc3[nH]2)c1,nt,nt,nt,82.0,-4.6*,79.0
Cc1ccc(NC(=O)c2ccc3c(c2)OCCO3)cc1S(=O)(=O)Nc1cccc(Cl)c1,nt,nt,nt,46.0,nt,53.6
CCOC(=O)c1sc(NC(=O)Nc2ccc(Cl)cc2)nc1C,nt,nt,nt,20.2,0.112,30.1
CCOc1ccc(C2=C/C(=C/c3cccnc3)C(=O)O2)cc1,nt,nt,nt,99.3,-0.191,100.3
CC(C)NC(=O)c1c2c(nc3ccccc13)CCCC2,100.3,88.1,33.2*,95.9,0.695,95.8
Cc1ccc(C[n+]2cccc(-c3ccccc3)c2)c(C)c1,nt,nt,nt,45.8,nt,37.0
O=C(Nc1ccc(Cl)cc1)OCCn1nnnc1C(c1ccccc1)N1CCOCC1 (centres undefined),nt,nt,nt,91.9,-0.438,85.1
Cc1ccccc1C(=O)NN(C)c1nc2ccccc2nc1C(F)(F)F,nt,nt,nt,47.2,0.143,45.8
Cc1cc(N2C3CCC2CC(O)(c2ccc(F)cc2)C3)nc(-c2ccccc2)n1 (centres undefined),56.0,59.9,26.1*,60.2,-1.75,58.2
COC(=O)COc1ccc(S(=O)(=O)Nc2ccc3c(c2)OCO3)cc1Cl,44.2*,2.3*,103.5,98.8,-0.174,93.2
CCOC(=O)C1=C(C)OC(N)=C(C#N)C1c1c(C)nn(-c2ccccc2)c1Cl (centres undefined),92.4,83.7,nt,92.8,-9.23*,95.7
Cc1cccc(NC(=O)c2ccc(C3SCC(=O)N3CCc3ccccc3)cc2)c1 (centres undefined),nt,nt,nt,28.1,nt,26.5
Cc1c(/C=N/NC(=O)c2cc(=O)[nH]c(=O)[nH]2)c2ccccn2c1C(=O)c1ccccc1,nt,nt,nt,96.2,-0.719,102.1
CCOC(=O)c1c(NC(=O)c2ccco2)n(C2CCCCC2)c2nc3ccccc3nc12,105.1,96.2,36.0*,65.1,-2.8,71.2
COC(=O)c1cc(OC)c(OC)cc1NC(=O)Cn1nnc(-c2ccccc2Cl)n1,93.3,57.9,34.8*,83.5,-0.561,78.3
CC1=C(OC(=O)C(C)(C)C)C(C)(C)C(c2ccccc2)OC1=O (centres undefined),nt,nt,nt,78.3,nt,82.9
CCC(CO)[n+]1c(C)cc(/C=C2\Sc3ccccc3N2Cc2ccccc2)cc1C (centres undefined),nt,nt,nt,1.6*,nt,1.4*
N#CCCN(C(=O)COC(=O)c1ccc(CNS(=O)(=O)c2ccc(F)c(Cl)c2)cc1)c1ccc(F)cc1,nt,nt,nt,57.4,nt,61.7
